According to article PMC12024519 (Science Advances, 2025):

Assays:
[1] = tested on: BRD9-BD; assay: in vitro biotin-peptide pull-down with GST-BRD9-BD; type: binding; conditions: immunoblot; for relative affinity of BRD9-BD for R391me2s vs H4R3me2s: biotin-labeled peptides, pull-down with GST-BRD9-BD
[2] = tested on: Tudor domain of SMN; assay: biotin-peptide pull-down with GST-SMN-Tudor; type: binding; conditions: compared to BRD9-BD, immunoblot
[3] = tested on: Tudor domain of SND1; assay: biotin-peptide pull-down with GST-SND1-Tudor; type: binding; conditions: compared to BRD9-BD, immunoblot
[4] = tested on: BRD9-3Mut; assay: biotin-peptide pull-down with Myc-BRD9-3Mut; type: binding; conditions: Myc-BRD9-3Mut from HEK293T WCL; immunoblot
[5] = tested on: BRD9 interaction with AKT1; assay: co-immunoprecipitation of BRD9 and AKT1 in MDA-MB-231 cells; type: cell-based; conditions: 0.1 μM, 16 hours
How it was run: (§1)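 Cells grown in DMEM with 10% FBS, penicillin/streptomycin, at 37°C and 5% CO2; HEK293T transfected with Lipofectamine/Plus. Cells rinsed in ice-cold PBS and lysed in Triton buffer (40 mM Hepes pH 7.4, 150 mM NaCl, 1% Triton X-100) or EBC buffer (50 mM Tris pH 7.5, 0.5% NP-40) with protease/phosphatase inhibitors. 1000–3000 μg lysate incubated with agarose-conjugated antibody 3–4 h at 4°C; beads washed five times in NETN; SDS-PAGE immunoblot.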

[6] = tested on: SMARCA2/4; assay: immunoblot of SMARCA2/4 depletion; type: cell-based; conditions: 0.1 μM, 16 hours, MDA-MB-231
How it was run: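 Cells grown at 37°C, 5% CO2 with 10% FBS: MDA-MB-231 and MCF-7 in DMEM, BT-549 and T-47D in RPMI 1640. After washing in ice-cold PBS, cells were lysed in Triton (pH 7.4) or EBC (pH 7.5) buffer with protease and phosphatase inhibitors. Equal protein was resolved by SDS-PAGE, transferred to PVDF and probed with primary antibodies at 1:1000–1:10,000 in TBST/5% milk.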

[7] = tested on: H3K27me3; assay: immunoblot of H3K27me3; type: cell-based
[8] = tested on: AKT; assay: immunoblot of AKT phosphorylation in HEK293T cells; type: cell-based, Human; conditions: 0.1 μM, 0-6 h
[9] = tested on: BRD9 and AKT1 interaction; assay: co-immunoprecipitation of Myc-BRD9 and HA-AKT1 in HEK293T cells; type: cell-based, Human; conditions: 5 μM, 24 hours
[10] = tested on: AKT; assay: immunoblot of AKT activation; type: cell-based; conditions: 5 μM I-BRD9, MDA-MB-231, indicated times
How it was run: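 MDA-MB-231 cells kept in DMEM with 10% FBS, penicillin/streptomycin, 37°C, 5% CO2. After treatment, cells washed with ice-cold PBS and lysed in Triton or EBC buffer containing protease/phosphatase inhibitors. Protein quantified by Bio-Rad assay; equal lysate amounts run on SDS-PAGE and transferred to PVDF. Blots probed with pT308-AKT, pS473-AKT, pan-AKT, pGSK-3β and GSK-3β antibodies diluted 1:1000–1:10,000 in TBST/5% milk.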

[11] = tested on: AKT1 PH and KD domains; assay: interaction of AKT1 PH and KD domains in HEK293T cells; type: cell-based, Human; conditions: 5 μM I-BRD9, 16 h
[12] = tested on: EZH2; assay: AKT-mediated phosphorylation of EZH2, phospho-AKT substrate antibody; type: cell-based, Human; conditions: 5 μM I-BRD9, 16 h, HEK293T transfected with HA-EZH2
How it was run: as §1

[13] = tested on: MDA-MB-231 cells; assay: RNA-seq of treated MDA-MB-231 cells; type: cell-based, human; conditions: for shared down-regulated genes (I-BRD9 and ipatasertib) / shared up-regulated genes (I-BRD9 and ipatasertib): 5 μM I-BRD9 or 1 μM ipatasertib, Q value < 0.05; for hallmark gene sets significantly enriched among the 186 shared genes: MSigDB, genes shared by I-BRD9 and ipatasertib; for common down-regulated genes significantly marked by H3K27me3: of 116 genes common to I-BRD9 and ipatasertib, epidecodeR
[14] = tested on: MDA-MB-231 cells; assay: RT-qPCR of select common genes in MDA-MB-231 cells; type: cell-based; conditions: n = 3 biological replicates

**Q.** What does the source list for “Biotin-Ahx-GLLKKDPKQ(Rme2s)LGGGSEDA [R391me2s]”?
**A.** relative affinity of BRD9-BD for R391me2s vs H4R3me2s [1]: greater affinity for R391me2s than H4R3me2s; binding of Tudor domain of SMN to R391me2s [2]: much weaker or no binding; binding of Tudor domain of SND1 to R391me2s [3]: much weaker or no binding; binding of BRD9-3Mut to AKT1-R391me2s peptide [4]: incapable of binding

**Q.** “H4R3me2s: Biotin-H4R3me2s peptide, ANASPEC AS-65424” was tested. Which “relative affinity of BRD9-BD for R391me2s vs H4R3me2s” value [1] did it give?
**A.** greater affinity for R391me2s than H4R3me2s

**Q.** With Cc1ncsc1-c1ccc([C@H](C)NC(=O)[C@@H]2C[C@@H](O)CN2C(=O)[C@@H](NC(=O)CN2CCN(c3cc(-c4ccccc4O)nnc3N)CC2)C(C)(C)C)cc1 [AU-15330] as the compound, how does the “effect on BRD9 interaction with AKT1” value [5] read?
**A.** minimal effects on BRD9 interaction with AKT1

**Q.** And the “depletion of SMARCA2/4” value [6]?
**A.** depletion of SMARCA2/4

**Q.** What about the “H3K27me3, AU-15330” value ([7]; 0.1 μM, 0-6 h, HEK293T) of the same compound?
**A.** minor effects

**Q.** And the “AKT phosphorylation, AU-15330” value [8]?
**A.** minor effects

**Q.** What does the source list for CCn1cc(-c2cccc(C(F)(F)F)c2)c2sc(C(=N)NC3CCS(=O)(=O)CC3)cc2c1=O [I-BRD9]?
**A.** effect on AKT1-R391me2s peptide binding of BRD9-BD in vitro ([1]; 5 μM I-BRD9, pull-down): blocked the AKT1-R391me2s peptide binding of BRD9-BD in vitro; effect on BRD9 and AKT1 interaction in cells [9]: markedly impaired BRD9 and AKT1 interaction in cells; AKT activation, I-BRD9 [10]: diminished AKT activation in a time-dependent manner; interaction between PH and KD domains, I-BRD9 [11]: enhance the interaction between the PH and KD domains; H3K27me3, I-BRD9 combined with AKT1 depletion ([7]; 5 μM I-BRD9, 16 h, AKT1-depleted MDA-MB-231): did not further induce H3K27me3; H3K27me3 induction by I-BRD9 upon overexpression of myr-AKT1 ([7]; 5 μM I-BRD9, 16 h, MDA-MB-231 stably expressing Myr-AKT1 (fig. S6J)): largely suppressed H3K27me3 induction; H3K27me3 signal, I-BRD9 ([7]; MDA-MB-231 (Fig. 5D) and MDA-MB-436 (0, 1, 5 μM, fig. S6C), 16 h): markedly enhanced H3K27me3 signal; AKT-mediated phosphorylation of EZH2 [12]: largely blocked AKT-mediated phosphorylation of EZH2; shared down-regulated genes (I-BRD9 and ipatasertib) ([13]; 16 hours): 116 genes; shared up-regulated genes (I-BRD9 and ipatasertib) ([13]; 16 hours): 70 genes; hallmark gene sets significantly enriched among the 186 shared genes [13]: Nine; common down-regulated genes significantly marked by H3K27me3 [13]: Seventy-five; mRNA of shared genes in hallmark pathways, I-BRD9 ([14]; 5 μM I-BRD9, 16 hours): transcriptionally repressed

**Q.** Which “H3K27me3 level, BKM120” value ([7]; 0, 1, 5 μM, 16 h, MDA-MB-231) does the source give for Nc1cc(C(F)(F)F)c(-c2cc(N3CCOCC3)nc(N3CCOCC3)n2)cn1 [BKM120] here?
**A.** elevated

**Q.** CC(C)NC[C@@H](C(=O)N1CCN(c2ncnc3c2[C@H](C)C[C@H]3O)CC1)c1ccc(Cl)cc1 [ipatasertib] was tested. Which “H3K27me3 level, ipatasertib” value ([7]; 0, 1, 5 μM, 16 h, MDA-MB-231) did it give?
**A.** elevated

**Q.** What about the “share of AKT-down-regulated genes that are common with I-BRD9” value ([13]; 1 μM ipatasertib, 16 hours) of the same compound?
**A.** 59%

**Q.** And the “share of AKT-up-regulated genes that are common with I-BRD9” value ([13]; 1 μM ipatasertib, 16 hours)?
**A.** 32%

**Q.** What about the “shared down-regulated genes (I-BRD9 and ipatasertib)” value ([13]; 16 hours) of the same compound?
**A.** 116 genes

**Q.** What about the “shared up-regulated genes (I-BRD9 and ipatasertib)” value ([13]; 16 hours) of the same compound?
**A.** 70 genes

**Q.** What about the “hallmark gene sets significantly enriched among the 186 shared genes” value [13] of the same compound?
**A.** Nine

**Q.** And the “common down-regulated genes significantly marked by H3K27me3” value [13]?
**A.** Seventy-five

**Q.** And the “mRNA of shared genes in hallmark pathways, ipatasertib” value ([14]; 1 μM ipatasertib, 16 hours)?
**A.** transcriptionally repressed

**Q.** With O=c1cc(N2CCOCC2)oc2c(-c3ccccc3)cccc12 [LY294002] as the compound, how does the “H3K27me3 level, LY294002” value ([7]; 0, 10, 20 μM, 16 h, MDA-MB-231) read?
**A.** elevated

**Q.** With CC[C@H](C)n1cc(C)c2c(C(=O)NCc3c(C)cc(C)[nH]c3=O)cc(-c3ccc(N4CCNCC4)nc3)cc21 [GSK126] as the compound, how does the “effect on H3K27me3 elevation caused by loss of BRD9” value ([7]; 5 μM GSK126, 16 h, MDA-MB-231, sgBRD9) read?
**A.** completely blocked

**Q.** What about the “effect on I-BRD9-enhanced H3K27me3” value ([7]; GSK126 with I-BRD9, 16 h, MDA-MB-231 (fig. S6D)) of the same compound?
**A.** suppressed

**Q.** What about the “transcription of common genes of BRD9 and AKT” value ([14]; 5 μM GSK126, 48 hours) of the same compound?
**A.** increased the transcription of common genes of BRD9 and AKT
